In brackets after ≈: the same amount, converted by molar mass. Activity calls are given as the source filed them. The rule behind the calls is not given here.
What was measured:
Candida albicans [1] = experiment: Antifungal activity against fluconazole-sensitive Candida albicans SC5314 assessed as change in lanosterol composition at 8 ug/ml after 24 hrs by GC-MS analysis (reference value: 1.5%); type: functional
Outline: (§1)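 C. albicans SC5314 exposed to 8 μg/mL for 24 h, sterols analysed by GC-MS with cholesterol internal standard; each sterol expressed as % of total sterol fraction versus no-drug control; average of three independent experiments.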

Candida albicans [2] = experiment: Inhibition of biofilm formation of fluconazole-resistant Candida albicans 103 at 64 ug/ml after 48 hrs by XTT assay; type: functional, organism-based
Outline: (§2)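 Biofilm formation by C. albicans SC5314 or 103 in presence of 2–64 μg/mL drug (fluconazole 64 μg/mL reference); quantified by XTT reduction as % of blank control; mean ± standard deviation of three independent experiments, ANOVA and Student t test.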

Candida parapsilosis = experiment: Antifungal activity against Candida parapsilosis ATCC 22019 after 24 hrs by serial dilution method; type: functional; details: Lodderomyces parapsilosis, ATCC 22019, 24 h
Candida albicans [3] = experiment: Antifungal activity against fluconazole-sensitive Candida albicans SC5314 assessed as change in sterol composition at 8 ug/ml after 24 hrs by GC-MS analysis (reference value: 8.5%); type: functional; outline: as §1
Candida albicans [4] = experiment: Fungicidal activity against fluconazole-sensitive Candida albicans SC5314 at 32 ug/ml after 12 to 48 hrs; type: functional, organism-based
Outline: (§3)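 Time-kill: C. albicans (SC5314 or 103) inoculated at 10^5 CFU/mL, untreated or with drug (2–32 μg/mL; fluconazole 32 μg/mL reference); CFU/mL counted after 0, 12, 24 and 48 h.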

Candida albicans [5] = experiment: Antifungal activity against fluconazole-resistant Candida albicans 103 after 24 hrs by serial dilution method; type: functional; details: Candida albicans, 103, 24 h
Candida albicans [6] = experiment: Antifungal activity against fluconazole-resistant Candida albicans 100 after 24 hrs by serial dilution method; type: functional; details: Candida albicans, 100, 24 h
Cryptococcus neoformans = experiment: Antifungal activity against Cryptococcus neoformans 32609 after 72 hrs by serial dilution method; type: functional; details: Cryptococcus neoformans, 32609, 72 h
Candida albicans [7] = experiment: Antifungal activity against fluconazole-sensitive Candida albicans SC5314 assessed as cell membrane damage at 8 ug/ml after 8 hrs by TEM analysis; type: functional, organism-based
Outline: (§4)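 Transmission electron microscopy of C. albicans SC5314 cells exposed to 8 μg/mL drug for 8 h; untreated cells as reference; cell wall, membrane, cytoplasm and vacuole morphology inspected.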

Nannizzia gypsea = experiment: Antifungal activity against Microsporum gypseum Cmccfmza after 7 days by serial dilution method; type: functional; details: 168 h
Pichia kudriavzevii = experiment: Antifungal activity against Candida krusei 0710397 after 7 days by serial dilution method; type: functional; details: Pichia kudriavzevii, 0710397, 168 h
Candida albicans [8] = experiment: Fungicidal activity against fluconazole-sensitive Candida albicans SC5314 assessed as reduction in fungi density after 24 hrs; type: functional, organism-based; outline: as §3
Candida albicans [9] = experiment: Antifungal activity against fluconazole-sensitive Candida albicans SC5314 after 24 hrs by serial dilution method; type: functional; details: SC5314, 24 h
Candida albicans [10] = experiment: Antifungal activity against fluconazole-resistant Candida albicans 07109 after 24 hrs by serial dilution method; type: functional; details: Candida albicans, 07109, 24 h
Candida tropicalis = experiment: Antifungal activity against Candida tropicalis after 7 days by serial dilution method; type: functional; details: 168 h
Nakaseomyces glabratus = experiment: Antifungal activity against Candida glabrata 537 after 24 hrs by serial dilution method; type: functional; details: Nakaseomyces glabratus, 537, 24 h
Trichophyton rubrum = experiment: Antifungal activity against Trichophyton rubrum Cmccftla after 7 days by serial dilution method; type: functional; details: 168 h
Candida albicans [11] = experiment: Antifungal activity against fluconazole-sensitive Candida albicans SC5314 assessed as change in ergosterol composition at 8 ug/ml after 24 hrs by GC-MS analysis (reference value: 90%); type: functional; outline: as §1
Aspergillus fumigatus = experiment: Antifungal activity against Aspergillus fumigatus 07544 after 7 days by serial dilution method; type: functional; details: Aspergillus fumigatus, 07544, 168 h
Candida albicans [12] = experiment: Antifungal activity against fluconazole-sensitive Candida albicans SC5314 assessed as change in obtusifoliol composition at 8 ug/ml after 24 hrs by GC-MS analysis relative to control; type: functional; outline: as §1
Candida albicans [13] = experiment: Inhibition of hyphal growth of fluconazole-sensitive Candida albicans SC5314 at 8 ug/ml after 16 hrs by light microscopic analysis; type: functional, organism-based
Outline: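 C. albicans SC5314 incubated in RPMI 1640 liquid medium at 37 °C for 16 h with or without drug (2–8 μg/mL); hyphal, pseudohyphal or yeast morphology scored microscopically against blank control.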

Candida albicans [14] = experiment: Inhibition of biofilm formation of fluconazole-sensitive Candida albicans SC5314 at 64 ug/ml after 48 hrs by XTT assay relative to control; type: functional; outline: as §2
Candida albicans [15] = experiment: Antifungal activity against fluconazole-sensitive Candida albicans SC5314 assessed as abnormal cell shape at 8 ug/ml after 8 hrs by TEM analysis; type: functional, organism-based; outline: as §4
Candida albicans [16] = experiment: Antifungal activity against fluconazole-sensitive Candida albicans SC5314 assessed as change in eburicol composition at 8 ug/ml after 24 hrs by GC-MS analysis relative to control; type: functional; outline: as §1
Candida albicans [17] = experiment: Antifungal activity against fluconazole-resistant Candida albicans 805 after 24 hrs by serial dilution method; type: functional; details: Candida albicans, 805, 24 h

`OC(Cn1cncn1)(Cn1cncn1)c1ccc(F)cc1F` [FLUCONAZOLE] was tested, and the Activity (Candida albicans [1]) was 5.9%, the inhibition (Candida albicans [2]) was “inactive” and the MIC80 (Candida parapsilosis) was 2 µg/mL (≈ 6.53 µM). For the same molecule, the Activity (Candida albicans [3]) was 4.8%, the Activity (Candida albicans [4]) was “Active” and the MIC80 (Candida albicans [5]) was 4 µg/mL (≈ 13.1 µM). The MIC80 (Candida albicans [6]) was > 1020 µg/mL, the MIC80 (Cryptococcus neoformans) was 2 µg/mL (≈ 6.53 µM) and the Activity (Candida albicans [7]) was “Active”. For the same molecule, the MIC80 (Nannizzia gypsea) was 1 µg/mL (≈ 3.27 µM), the MIC80 (Pichia kudriavzevii) was 4 µg/mL (≈ 13.1 µM) and the Activity (Candida albicans [8]) was “inactive”. For the same molecule, the MIC80 (Candida albicans [9]) was 0.5 µg/mL (≈ 1.63 µM), the MIC80 (Candida albicans [10]) was > 1020 µg/mL and the MIC80 (Candida tropicalis) was 1 µg/mL (≈ 3.27 µM). For the same molecule, the MIC80 (Nakaseomyces glabratus) was 0.5 µg/mL (≈ 1.63 µM), the MIC80 (Trichophyton rubrum) was 4 µg/mL (≈ 13.1 µM) and the Activity (Candida albicans [11]) was 0.6%. For the same molecule, the MIC80 (Aspergillus fumigatus) was > 64 µg/mL, the Activity (Candida albicans [12]) was 6.5% and the “growth inhibition (GI)” value (Candida albicans [13]) was “inactive”. The inhibition (Candida albicans [14]) was “inactive”, the Activity (Candida albicans [15]) was “Active” and the Activity (Candida albicans [16]) was 82.2%. The MIC80 (Candida albicans [17]) was > 1020 µg/mL.

`Cc1ccc2c(c1)[C@@H]1CN(C)CC[C@@H]1N2C(=O)c1ccc2ccccc2c1` was tested, and the MIC80 (Candida parapsilosis) was 16 µg/mL (≈ 44.9 µM), the Activity (Candida albicans [4]) was “Active” and the MIC80 (Cryptococcus neoformans) was 8 µg/mL (≈ 22.4 µM). For the same molecule, the MIC80 (Nannizzia gypsea) was 32 µg/mL (≈ 89.8 µM), the MIC80 (Candida albicans [9]) was 32 µg/mL (≈ 89.8 µM) and the MIC80 (Nakaseomyces glabratus) was > 64 µg/mL. The MIC80 (Trichophyton rubrum) was 16 µg/mL (≈ 44.9 µM) and the MIC80 (Aspergillus fumigatus) was > 64 µg/mL.

Source: ChEMBL document CHEMBL3286225, “Novel carboline derivatives as potent antifungal lead compounds: design, synthesis, and biological evaluation” (ACS Med Chem Lett, 2014)
